Measurements taken from publication PMC4470291 (Biochemistry, 2009).
Square brackets hold non-standard residues; d marks the D form. Peptide text beside a SMILES is read from it. * marks the point of attachment. AMC = Cc1cc(=O)oc2cc(N*)ccc12; Pip = O=C(O)[C@@H]1CCCCN1; Cbz = O=C(OCc1ccccc1)*; AEEA = NCCOCCOCC(=O)O

What was measured:
DPPIV [1] = target: T1, DPPIV (Homo sapiens, UniProt P27487); assay: Kinetics of fluorogenic substrate cleavage by DPPIV; assay type: biochemical
APCE [2] = target: T2, APCE (Homo sapiens, UniProt Q12884); assay: Kinetics of fluorogenic substrate cleavage by APCE; assay type: biochemical; conditions: for kcat, APCE / Km: pH 7.5, 22 °C, 20 min; for Km: read-out: Km, APCE
T2 sequence (Q12884 24-760 limits assumed): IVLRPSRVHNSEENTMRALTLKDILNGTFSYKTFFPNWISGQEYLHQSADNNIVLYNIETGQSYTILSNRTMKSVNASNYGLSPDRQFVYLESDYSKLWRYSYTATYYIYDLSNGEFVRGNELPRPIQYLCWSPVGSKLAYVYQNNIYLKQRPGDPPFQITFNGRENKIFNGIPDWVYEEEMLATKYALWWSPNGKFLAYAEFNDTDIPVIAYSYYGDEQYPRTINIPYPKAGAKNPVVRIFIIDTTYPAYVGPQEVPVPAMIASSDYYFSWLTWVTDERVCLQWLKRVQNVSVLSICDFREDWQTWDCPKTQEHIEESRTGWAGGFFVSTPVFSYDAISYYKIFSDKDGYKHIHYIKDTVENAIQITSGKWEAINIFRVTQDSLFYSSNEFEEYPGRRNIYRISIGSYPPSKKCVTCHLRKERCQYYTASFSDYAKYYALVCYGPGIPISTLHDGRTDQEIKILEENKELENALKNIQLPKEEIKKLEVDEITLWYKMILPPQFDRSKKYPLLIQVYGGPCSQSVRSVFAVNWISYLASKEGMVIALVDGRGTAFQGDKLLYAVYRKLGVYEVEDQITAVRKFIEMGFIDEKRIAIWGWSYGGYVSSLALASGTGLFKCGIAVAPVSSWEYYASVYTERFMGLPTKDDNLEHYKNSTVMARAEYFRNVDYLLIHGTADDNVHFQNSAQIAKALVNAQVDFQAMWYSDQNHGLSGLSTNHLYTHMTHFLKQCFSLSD

APCE [3] = target: T2, APCE; assay: Cleavage of inhibitor by APCE during incubation; assay type: biochemical; conditions: for hydrolysis of inhibitor by APCE: lengthy incubations with APCE
APCE [4] = target: T2, APCE; assay: APCE inhibition, fluorogenic substrate Z-Gly-Pro-AMC; assay type: biochemical; conditions: for inhibitory effect on APCE: result in words
In short: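 Human-plasma-purified APCE in 25 mM sodium phosphate, pH 7.5, with 1.0 mM EDTA and 4% methanol; 20 min at 22 °C. Z-Gly-Pro-AMC at five concentrations (10–500 μM range) crossed with four inhibitor concentrations around the expected Ki. Released AMC followed over time (ex 360/em 460 nm) against an AMC standard curve. Competitive mode set by Lineweaver–Burk; Ki from competitive-equation fit, best fit ± standard error.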

recombinant FAP = conditions: cited from earlier work
DPPIV [5] = target: T1, DPPIV; conditions: read-out: Ki for DPPIV; cited from earlier work
FAP = conditions: read-out: Ki for FAP; cited from earlier work
[6] = test system: CSCC[C@H](N)C(=O)N[C@@H](CCC(=O)O)C(=O)N1CCC[C@H]1C(=O)N[C@@H](CC(C)C)C(=O)NCC(=O)N[C@@H](CCCNC(=N)N)C(=O)N[C@@H](CCC(N)=O)C(=O)N[C@@H](CC(C)C)C(=O)N[C@H](C(=O)N[C@@H](CO)C(=O)NCC(=O)N1CCC[C@H]1C(=O)Nc1ccc2c(C)cc(=O)oc2c1)[C@@H](C)O; assay: Kinetics of fluorogenic substrate cleavage by APCE; assay type: biochemical, human; conditions: other: pH 7.5, 22 °C, 20 min
[7] = test system: CSCC[C@H](N)C(=O)N[C@@H](CCC(=O)O)C(=O)N1CCC[C@H]1C(=O)N[C@@H](CC(C)C)C(=O)NCC(=O)N[C@@H](Cc1c[nH]c2ccccc12)C(=O)N[C@@H](CCC(N)=O)C(=O)N[C@@H](CC(C)C)C(=O)N[C@H](C(=O)N[C@@H](CO)C(=O)NCC(=O)N1CCC[C@H]1C(=O)Nc1ccc2c(C)cc(=O)oc2c1)[C@@H](C)O; assay: Kinetics of fluorogenic substrate cleavage by APCE; assay type: biochemical, human; conditions: other: pH 7.5, 22 °C, 20 min

T1 sequence (P27487 whole entry, species assumed): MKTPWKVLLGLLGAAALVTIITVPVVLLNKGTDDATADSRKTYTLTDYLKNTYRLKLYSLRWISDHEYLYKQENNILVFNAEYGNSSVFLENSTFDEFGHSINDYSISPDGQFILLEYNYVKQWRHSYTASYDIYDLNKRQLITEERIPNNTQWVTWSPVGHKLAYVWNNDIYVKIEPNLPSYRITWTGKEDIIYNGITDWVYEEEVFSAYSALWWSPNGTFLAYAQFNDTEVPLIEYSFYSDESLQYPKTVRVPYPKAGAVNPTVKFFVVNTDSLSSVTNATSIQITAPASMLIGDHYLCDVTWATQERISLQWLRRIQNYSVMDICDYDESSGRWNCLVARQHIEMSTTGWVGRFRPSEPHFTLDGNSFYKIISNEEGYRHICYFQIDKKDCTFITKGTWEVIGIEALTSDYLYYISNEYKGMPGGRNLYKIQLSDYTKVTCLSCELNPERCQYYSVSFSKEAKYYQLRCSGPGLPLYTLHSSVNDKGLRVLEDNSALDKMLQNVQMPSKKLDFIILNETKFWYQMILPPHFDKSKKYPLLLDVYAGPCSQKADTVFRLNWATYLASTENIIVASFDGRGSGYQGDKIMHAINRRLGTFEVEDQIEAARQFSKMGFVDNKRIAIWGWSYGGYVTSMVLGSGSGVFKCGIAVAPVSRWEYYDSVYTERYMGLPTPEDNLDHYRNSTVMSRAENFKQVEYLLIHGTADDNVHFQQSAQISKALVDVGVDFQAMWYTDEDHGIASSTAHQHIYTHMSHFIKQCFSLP

## Cc1cc(=O)oc2cc(NC(=O)[C@@H]3CCCN3C(=O)CN)ccc12 [GP-AMC, Gly-Pro-7-amido-4-methylcoumarin] (H-Gly-Pro-{AMC})
DPPIV [1]
  kcat/Km of DPPIV higher than that of APCE: ~30 fold
DPPIV [1]; pH 7.5, 22 °C, 20 min
  kcat, DPPIV: 1.985 ± 0.102 s⁻¹
DPPIV [1]; read-out: Km, DPPIV, pH 7.5, 22 °C, 20 min
  Km: 63 ± 6 µM
APCE [2]
  kcat, APCE: 0.485 ± 0.0183 s⁻¹
  Km: 455 ± 42 µM
APCE [2]; vs MEPLGRQLTSGP-AMC, MEPLGWQLTSGP-AMC, Z-GP-AMC
  kcat/Km of APCE lower than the other three substrates: 6–51 fold

## CC(C)C[C@H](NC(=O)[C@H](CCC(N)=O)NC(=O)[C@H](CCCNC(=N)N)NC(=O)[C@@H](N)Cc1ccccc1)C(=O)N[C@H](C(=O)N[C@@H](CO)C(=O)NCC(=O)N1CCCC[C@H]1C(=O)N[C@@H](CC(N)=O)C(=O)N[C@@H](CCC(N)=O)C(=O)N[C@@H](CCC(=O)O)C(=O)N[C@@H](CCC(N)=O)C(=O)N[C@H](C(=O)O)C(C)C)[C@@H](C)O [Inhibitor 1, FRQLTSG-pipecolinyl-NQEQV] (H-FRQLTSG[Pip]NQEQV-OH; N-terminus assumed)
APCE [3]
  hydrolysis of inhibitor by APCE: slowly hydrolyzed

## CC(C)[C@H](NC(=O)[C@H](CCC(N)=O)NC(=O)[C@H](CCC(=O)O)NC(=O)[C@H](CCC(N)=O)NC(=O)[C@H](CC(N)=O)NC(=O)[C@@H]1CCCCN1C(=O)CNC(=O)COCCOCCNC(=O)[C@H](CCCNC(=N)N)NC(=O)[C@@H](N)Cc1ccccc1)C(=O)O [Inhibitor 2, FR-peg-G-pipecolinyl-NQEQV] (H-FR[AEEA]G[Pip]NQEQV-OH; N-terminus assumed)
APCE [3]; 1 h incubation, LC/MS
  fraction of inhibitor cleaved by APCE: ~6%
APCE [3]
  hydrolysis of inhibitor by APCE: slowly hydrolyzed

## CC(C)[C@H](NC(=O)[C@H](CCC(N)=O)NC(=O)[C@H](CCC(=O)O)NC(=O)[C@H](CCC(N)=O)NC(=O)[C@H](CC(N)=O)NC(=O)[C@@H]1CCCCN1C(=O)CNC(=O)COCCOCCNC(=O)CNC(=O)[C@@H](N)Cc1ccccc1)C(=O)O [Inhibitor 3, FG-peg-G-pipecolinyl-NQEQV] (H-FG[AEEA]G[Pip]NQEQV-OH; N-terminus assumed)
APCE [4]; printed as Ki reduced
  change of Ki relative to inhibitor 2 (P7 Arg replaced with Gly): ~4 fold

## N=C(N)NCCC[C@H](NC(=O)[C@@H](N)Cc1ccccc1)C(=O)NCCOCCOCC(=O)NCC(=O)N1CCCC[C@H]1C(N)=O [Inhibitor 11, FR-peg-G-pipecolinamide] (H-FR[AEEA]G[Pip]-NH2; N-terminus assumed)
APCE [4]
  inhibitory effect on APCE: lacked inhibitory properties

## Cc1cc(=O)oc2cc(NC(=O)[C@@H]3CCCN3C(=O)CNC(=O)OCc3ccccc3)ccc12 [Z-GP-AMC, benzyloxycarbonyl- (Z-) Gly-Pro-AMC] (Cbz-Gly-Pro-{AMC})
Recombinant FAP
  increase in catalytic efficiency of recombinant FAP as opposed to Gly-Pro-AMC: ~18 fold
APCE [2]
  kcat, APCE: 0.607 ± 0.02 s⁻¹
  Km: 90 ± 9 µM

## CC(=O)NCC(=O)N1CCCC1C#N (stereo not drawn) [acetyl-Gly-Pro-nitrile]
DPPIV [5]
  Ki: 61 µM
FAP
  Ki: 6.8 µM

## APCE (Homo sapiens)
[6]
  Km: 21 ± 2 µM
  kcat: 1.17 ± 0.0383 s⁻¹
  kcat/Km: 55000 M⁻¹ s⁻¹
[7]
  Km: 70 ± 6 µM
  kcat: 0.922 ± 0.025 s⁻¹
  kcat/Km: 13200 M⁻¹ s⁻¹

## FR-peg-G-pipecolinic acid
APCE [4]
  inhibitory effect on APCE: neither of which appeared to have any inhibitory effect

## NQEQV
APCE [4]
  inhibitory effect on APCE: neither of which appeared to have any inhibitory effect
